{"data": "Experimental data pooled from the literature"}
{"SMILES": "Nc1cc(Cl)c(Cl)cc1N", "target or system": "ME-180", "test": "cell growth or viability", "conditions": "72 h", "quantity": "IC50", "value": "100 µM"}
{"SMILES": "CCCCCOc1ccc(-c2cc(-c3ccc(C(=O)N[C@H]4C[C@@H](O)[C@@H](O)NC(=O)[C@@H]5[C@@H](O)[C@@H](C)CN5C(=O)[C@H]([C@H](O)CC(N)=O)NC(=O)[C@H]([C@H](O)[C@@H](O)c5ccc(O)c(OS(=O)(=O)O)c5)NC(=O)[C@@H]5C[C@@H](O)CN5C(=O)[C@H]([C@@H](C)O)NC4=O)cc3)no2)cc1", "target or system": "Candida dubliniensis", "test": "biofilm formation", "conditions": "16 µg/mL", "quantity": "inhibition", "value": "42%"}
{"SMILES": "CO[C@H]1/C=C/O[C@@]2(C)Oc3c(C)c(O)c4c(O)c(c(/C=N/N5CCN(C)CC5)c(O)c4c3C2=O)NC(=O)/C(C)=C\\C=C\\[C@H](C)[C@H](O)[C@@H](C)[C@@H](O)[C@@H](C)[C@H](OC(C)=O)[C@@H]1C", "target or system": "Vero", "test": "cell growth or viability", "conditions": "18 h", "quantity": "IC50", "value": "120 µg/mL"}
{"SMILES": "CN1C[C@H](C(=O)N[C@]2(C)O[C@@]3(O)[C@@H]4CCCN4C(=O)[C@H](Cc4ccccc4)N3C2=O)C=C2c3cccc4[nH]cc(c34)C[C@H]21", "target or system": "NCI-H1299", "test": "cell growth or viability, MTT", "conditions": "72 h", "quantity": "EC50", "value": "~25 µM"}
{"SMILES": "CC1CCN(CCCN2/C(=C/c3cc[n+](C)c4ccccc34)Sc3ccccc32)CC1.[I-]", "target or system": "Enterobacter cloacae", "test": "microbial growth, broth dilution", "system": "ATCCBAA1143", "quantity": "MIC", "value": "> 64 µg/mL"}
{"SMILES": "Nc1cc(Br)c(Br)cc1N", "target or system": "ME-180", "test": "cell growth or viability", "conditions": "72 h", "quantity": "IC50", "value": "75 µM"}
{"SMILES": "CN[C@H](CC(C)C)C(=O)N[C@H]1C(=O)N[C@@H](CC(N)=O)C(=O)N[C@H]2C(=O)N[C@H]3C(=O)N[C@H](C(=O)N[C@H](C(=O)O)c4cc(O)cc(O)c4-c4cc3ccc4O)[C@H](O)c3ccc(c(Cl)c3)Oc3cc2cc(c3O[C@@H]2O[C@H](CO)[C@@H](O)[C@H](O)[C@H]2O[C@H]2C[C@](C)(N)[C@H](O)[C@H](C)O2)Oc2ccc(cc2Cl)[C@H]1O", "target or system": "Enterobacter cloacae", "test": "microbial growth, broth dilution", "system": "ATCCBAA1143", "quantity": "MIC", "value": "> 64 µg/mL"}
{"SMILES": "COc1cccc(Oc2ccccc2NC(=O)CNC(=O)c2cccc3ccccc23)c1", "target or system": "HL-60", "test": "cell growth or viability", "conditions": "48 h", "quantity": "GI50", "value": "0.0813 µM"}
